Experiment: Toxicity liver stage against HepG2, at 10uM
Assay type: cell-based
Parameters: test concentration 10 uM, cell line HepG2-A16-CD81EGFP
Conditions: human, HepG2-A16-CD81EGFP cells; read-out: INHIBITION
Procedure, shortened: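 Uninfected HepG2-A16-CD81EGFP cells, 3 × 10^3 per well, 1536-well, plated on prespotted compound at 10 μM final, parasite-free screening media added to match infected plates; puromycin 10 μM positive, DMSO 0.5% negative; run in parallel with 48 h PbLuc assay at 37 °C, 5% CO2; viability by CellTiter-Glo luminescence, normalized to controls.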

SMILES | cytotoxicity at 10 µM
F[C@@H]1CN(Cc2nccs2)C[C@@H]1OCc1nc2cnccc2[nH]1 | 4.15%
O=C(NC1CCCCC1)c1cc(Br)cnc1N1CCCCC1 | 2.22%
CCS(=O)(=O)N1CCC2(CCN(CC(=O)N(C)C)C2=O)CC1 | 5.68%
O=C(c1ccnnc1)N1C[C@@H](OCc2cccnc2)[C@H]2OCCC[C@H]21 | 5.03%
Cc1nn(C)c(=O)c2nn(-c3cccc(Cl)c3)c(C)c12 | 3.79%
COc1cc(Br)c(S(=O)(=O)NC(=O)C(C)OC)cc1OC (stereo not given) | -22.9%
CCOc1ncccc1CNC(=O)CN1CCCCCC1=O | 2.92%
CC(C)Cc1noc(CN2CCCN(C(=O)c3ccccc3Cl)CC2)n1 | -5.95%
CCc1csc(C2CCCN(C(=O)c3ccc(OC)nc3)C2)n1 (stereo not given) | 4.65%
COc1ccc(C(C)NC(=O)Nc2nccs2)cc1OC (stereo not given) | 4.37%
CC(NC(=O)c1cccnc1N(C)C)c1ccccc1Br (stereo not given) | 17.7%
CCc1nc(CNC(C)(CO)C2CCCCC2)no1 (stereo not given) | -13.1%
CC(=O)N1CCN(C(=O)CNc2cccc(OC(F)F)c2C)CC1 | -11.4%
O=C1CCN(C(=O)CCc2cc(Br)cs2)CCN1 | -2.1%
CCN(Cc1csc(CS(C)(=O)=O)n1)c1cccc(CO)c1 | -10%
CC(Cn1cccn1)NCc1nc(-c2ccc3c(c2)OCO3)no1 (stereo not given) | -12.4%
O=C(Nc1ncn(Cc2cccc(Br)c2)n1)C1CCC1 | 11.4%
Cc1cc(C(=O)N2CCn3c(COCC4CCCC4)cnc3C2C)on1 (stereo not given) | 3.18%
NC(=O)c1cnc2n1CCN(C(=O)c1cccc(Cn3cccn3)c1)C2 | 4.35%
CN(Cc1ccc(-n2cccn2)cc1)Cc1cnc(N(C)C)nc1 | -1.28%
Cc1cc(C(=O)N2CCC(n3nc(C)cc3C)C2)c2ccc(F)cc2n1 (stereo not given) | -5.08%
O=C1CCC2(CCCN(C(=O)c3ccoc3)C2)CN1Cc1ccncc1 (stereo not given) | 3.06%
CCc1nc(C)sc1CN1CCc2[nH]nc(-c3ccc(F)c(F)c3)c2C1 | 5.57%

SMILES | cytotoxicity at 10 µM
COc1ccccc1N1CCN(Cc2ncc(C)c(OC)c2C)CC1=O | 6.18%
CSc1ccccc1C(=O)N(C)Cc1nncn1C(C)C | 3.92%
O=C(CCc1ccco1)N1CCC(Oc2ccccc2)(C(=O)O)CC1 | 1.46%
Cn1ccc2c(-c3ccc(NCCO)nn3)ccnc21 | -5.56%
Cc1nc2ccccc2n1Cc1cc(C(=O)N(C)C2CCOCC2)no1 | 25.7%
CCN(CC)CCn1ccnc1-c1[nH]cnc1C | -8.88%
CNC(=O)COc1cccc(CNC(=O)c2c(C)noc2C(C)C)c1 | -2.8%
O=C(Cc1cccc(F)c1)NCCNc1ncccn1 | -6.71%
Cc1nc(C)n(CC2CN(Cc3cccc4ccccc34)CCO2)n1 (stereo not given) | -2.64%
Cc1noc(C)c1CCC(=O)N1CCCC(n2cccn2)C1 (stereo not given) | -7.81%
CCNc1cc2c(nn1)CCN(C(=O)c1cccc(CSC)c1)C2 | -12.7%
CN(Cc1noc(C2CC2)n1)C1CCN(CCn2cc(C#N)cn2)C1 (stereo not given) | -9.1%
Cc1nn(C)c(Cl)c1C1CCCN1C(=O)c1cccn1C (stereo not given) | -5.53%
CC(=O)Nc1nc(C(=O)N2CCCC2Cn2cccn2)cs1 (stereo not given) | -5.42%
Cc1cccc(C(=O)N(C)C2CCN(c3ccccn3)CC2)c1C | 1.84%
Cc1noc(CN2CCN(C(=O)c3ccccn3)CC2)n1 | 1.35%
CCOCCCn1c(NC(=O)c2ccc(C)nc2)nc2ccccc21 | -6.95%
Cc1nn(C)c(C)c1C1COCCN1C(=O)c1ccccc1 (stereo not given) | -10.2%
CN(CC(=O)N(C)C1CCCCC1)C1CCc2ccccc21 (stereo not given) | -7.44%
CNC(=O)[C@H]1C[C@@H]2CN(C(=O)c3ccccn3)C[C@@H]2N1S(C)(=O)=O | -1.37%
Cc1ccsc1CN1CC[C@H]2OCC[C@@]2(C(=O)N2CCCO2)C1 | -4%
Cc1nc(CN2CCO[C@@H]3CN(Cc4cccs4)C[C@@H]3C2)cs1 | 6.11%
